In ChEMBL document CHEMBL4477166, “18β-Glycyrrhetinic Acid Derivatives Possessing a Trihydroxylated A Ring Are Potent Gram-Positive Antibacterial Agents” (2016):
≈ marks a conversion by molar mass, not a printed value. Calls of active or inactive are those of the source. No cut-off for these calls is given here.

Tests used:
Escherichia coli = test: Antibacterial activity against Escherichia coli at 100 uM measured after 5 to 6 hrs by microdilution assay; type: functional, organism-based
Pseudomonas aeruginosa [1] = test: Antibacterial activity against multi-drug resistant Pseudomonas aeruginosa at 100 uM measured after 5 to 6 hrs by microdilution assay; type: functional, organism-based
In short: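 Log-phase cells seeded at 1 × 10⁵ CFU/mL. Single-dose screen at 100 μM, with DMSO cosolvent at most 1% v/v. Growth measured turbidimetrically at 620 nm, before and after incubation with vigorous shaking.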

Staphylococcus aureus [2] = test: Antibacterial activity against methicillin-resistant Staphylococcus aureus by microdilution assay; type: functional
In short: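 Log-phase cells seeded at 1 × 10⁵ CFU/mL. Twofold serial dilutions made in broth with DMSO cosolvent, at most 1% v/v. Turbidity read at 620 nm before and after incubation with vigorous shaking. MIC is the lowest concentration with no apparent growth versus the medium-plus-vehicle control. Run in triplicate.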

Staphylococcus aureus [3] = test: Antibacterial activity against Staphylococcus aureus ATCC 25923 by microdilution assay; type: functional
In short: (§1)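 Turbidimetric broth microdilution. Log-phase cells were washed and resuspended in broth (LB at 37 °C for B. subtilis and S. aureus; oat bran broth at 28 °C for S. scabies) and seeded at 1 × 10⁵ CFU/mL. Twofold serial dilutions were made with DMSO ≤1% (v/v). A620 was read, then plates were incubated with vigorous shaking. MIC was the lowest concentration with no apparent growth versus vehicle-only medium without cells. Run in triplicate.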

Pseudomonas aeruginosa [4] = test: Antibacterial activity against Pseudomonas aeruginosa at 100 uM measured after 5 to 6 hrs by microdilution assay; type: functional, organism-based
Bacillus subtilis = test: Antibacterial activity against Bacillus subtilis ATCC 6051 by microdilution assay; type: functional; in short: as §1
Streptomyces scabiei = test: Antibacterial activity against Streptomyces scabiei CGMCC4.7610246 by microdilution assay; type: functional; in short: as §1

Compound | Activity (Escherichia coli) | Activity (Pseudomonas aeruginosa [1]) | MIC (Staphylococcus aureus [2]) | MIC (Staphylococcus aureus [3]) | Activity (Pseudomonas aeruginosa [4]) | MIC (Bacillus subtilis) | MIC (Streptomyces scabiei)
CCCCCCCCCCCCCCCOC(=O)[C@@]1(C)CC[C@]2(C)CC[C@]3(C)C(=CC[C@@H]4[C@@]5(C)[C@@H](O)[C@H](O)[C@H](O)C(C)(C)[C@@H]5CC[C@]43C)[C@@H]2C1 | inactive | inactive | > 50 µg/mL | > 50 µg/mL | inactive | > 50 µg/mL | > 50 µg/mL
CC1(C)[C@@H](O)[C@@H](O)[C@H](O)[C@]2(C)[C@H]3C(=O)C=C4[C@@H]5C[C@@](C)(C(=O)OCc6ccccc6[N+](=O)[O-])CC[C@]5(C)CC[C@@]4(C)[C@]3(C)CC[C@@H]12 | inactive | inactive | > 50 µg/mL | > 50 µg/mL | inactive | > 50 µg/mL | > 50 µg/mL
CC1(C)C(=O)C=C[C@]2(C)[C@H]3CC=C4[C@@H]5C[C@@](C)(C(=O)OCc6ccccc6)CC[C@]5(C)CC[C@@]4(C)[C@]3(C)CC[C@@H]12 | inactive | inactive | > 32 µg/mL | > 34.6 µg/mL | inactive | > 34.6 µg/mL | 34.6 µg/mL (≈ 63.7 µM)
CC1(C)C(=O)CC[C@]2(C)[C@H]3CC=C4[C@@H]5C[C@@](C)(C(=O)OCc6ccccc6)CC[C@]5(C)CC[C@@]4(C)[C@]3(C)CC[C@@H]12 | inactive | inactive | > 50 µg/mL | > 50 µg/mL | inactive | > 50 µg/mL | > 50 µg/mL
CC1(C)[C@@H](O)[C@@H](O)[C@H](O)[C@]2(C)[C@H]3CC=C4[C@@H]5C[C@@](C)(C(=O)O)CC[C@]5(C)CC[C@@]4(C)[C@]3(C)CC[C@@H]12 | inactive | inactive | > 32 µg/mL | 15.6 µg/mL (≈ 31.9 µM) | inactive | > 31.2 µg/mL | 31.2 µg/mL (≈ 63.8 µM)
CC1(C)[C@H](O)[C@@H]2O[C@@H]2[C@]2(C)[C@H]3CC=C4[C@@H]5C[C@@](C)(C(=O)OCc6ccccc6)CC[C@]5(C)CC[C@@]4(C)[C@]3(C)CC[C@@H]12 | inactive | inactive | > 50 µg/mL | > 50 µg/mL | inactive | > 50 µg/mL | > 50 µg/mL
CC1(C)C(=O)CC[C@]2(C)[C@H]3C(=O)C=C4[C@@H]5C[C@@](C)(C(=O)OCc6ccccc6)CC[C@]5(C)CC[C@@]4(C)[C@]3(C)CC[C@@H]12 | inactive | inactive | > 50 µg/mL | > 50 µg/mL | inactive | > 50 µg/mL | > 50 µg/mL
CC1(C)[C@@H](O)[C@@H](O)[C@H](O)[C@]2(C)[C@H]3C(=O)C=C4[C@@H]5C[C@@](C)(C(=O)OCc6ccccc6)CC[C@]5(C)CC[C@@]4(C)[C@]3(C)CC[C@@H]12 | inactive | inactive | 4 µg/mL (≈ 6.75 µM) | > 37.8 µg/mL | inactive | > 37.8 µg/mL | > 37.8 µg/mL
CC1(C)[C@@H](O)[C@@H](O)[C@H](O)[C@]2(C)[C@H]3C(=O)C=C4[C@@H]5C[C@@](C)(C(=O)O)CC[C@]5(C)CC[C@@]4(C)[C@]3(C)CC[C@@H]12 | inactive | inactive | > 50 µg/mL | > 50 µg/mL | inactive | > 50 µg/mL | > 50 µg/mL
CC1(C)[C@@H](O)[C@@H](O)[C@H](O)[C@]2(C)[C@H]3CC=C4[C@@H]5C[C@@](C)(C(=O)OCc6ccccc6)CC[C@]5(C)CC[C@@]4(C)[C@]3(C)CC[C@@H]12 | inactive | inactive | 8 µg/mL (≈ 13.8 µM) | > 36.9 µg/mL | inactive | > 36.9 µg/mL | > 36 µg/mL
